This note sets out measurements from the M2OR odorant receptor database.

What all share (settings): stereoisomer not certain
One experiment has as its target T1, OR52A5 (Homo sapiens) (UniProt Q9H2C5).
T1 sequence (whole entry): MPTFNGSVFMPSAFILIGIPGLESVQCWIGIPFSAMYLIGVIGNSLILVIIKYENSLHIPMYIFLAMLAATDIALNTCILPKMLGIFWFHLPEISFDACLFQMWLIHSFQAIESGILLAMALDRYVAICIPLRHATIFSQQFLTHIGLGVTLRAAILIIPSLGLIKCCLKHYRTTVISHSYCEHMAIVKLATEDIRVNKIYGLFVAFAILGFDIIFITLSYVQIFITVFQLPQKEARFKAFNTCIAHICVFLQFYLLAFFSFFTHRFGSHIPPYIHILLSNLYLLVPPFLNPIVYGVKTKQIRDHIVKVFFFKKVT
The gist of the method:
(§1)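 Values were gathered from published papers (main text and supplementary material), with extra details requested from the original authors when needed, and checked for typos and inconsistencies. Each receptor–molecule pair is called responsive (active) if the original authors judged the measured signal statistically different from baseline, and non-responsive (inactive) otherwise. Assay methods varied by source, often transient mammalian cell-line luciferase assays. Recorded details include cell line, G-protein, co-transfected protein and tags.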

The target in another experiment is T2, OR52B2 (Homo sapiens) (UniProt Q96RD2).
T2 sequence (whole entry): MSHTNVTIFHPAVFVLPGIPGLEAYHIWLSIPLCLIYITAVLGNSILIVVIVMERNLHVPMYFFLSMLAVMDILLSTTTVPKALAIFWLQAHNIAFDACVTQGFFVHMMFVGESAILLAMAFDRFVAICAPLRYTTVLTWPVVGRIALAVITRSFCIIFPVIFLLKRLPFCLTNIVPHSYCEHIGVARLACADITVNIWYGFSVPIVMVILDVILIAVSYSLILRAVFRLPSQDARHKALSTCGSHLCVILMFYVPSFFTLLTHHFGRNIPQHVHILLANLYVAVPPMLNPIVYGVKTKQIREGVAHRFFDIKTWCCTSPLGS
The gist of the method: as §1

For another experiment, the target named is T3, OR52B4 (Homo sapiens) (UniProt Q8NGK2).
T3 sequence (whole entry): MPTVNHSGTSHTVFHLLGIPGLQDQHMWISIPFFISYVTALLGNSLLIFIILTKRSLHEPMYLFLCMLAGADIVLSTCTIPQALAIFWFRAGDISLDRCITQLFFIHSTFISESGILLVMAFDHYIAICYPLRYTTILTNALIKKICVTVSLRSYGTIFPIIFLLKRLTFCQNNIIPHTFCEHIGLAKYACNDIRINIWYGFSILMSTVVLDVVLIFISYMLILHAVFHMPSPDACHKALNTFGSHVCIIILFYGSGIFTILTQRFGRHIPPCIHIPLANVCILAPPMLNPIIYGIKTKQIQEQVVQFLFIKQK
The gist of the method:
as §1

For the next experiment, the target named is T4, OR52B6 (Homo sapiens) (UniProt Q8NGF0).
T4 sequence (whole entry): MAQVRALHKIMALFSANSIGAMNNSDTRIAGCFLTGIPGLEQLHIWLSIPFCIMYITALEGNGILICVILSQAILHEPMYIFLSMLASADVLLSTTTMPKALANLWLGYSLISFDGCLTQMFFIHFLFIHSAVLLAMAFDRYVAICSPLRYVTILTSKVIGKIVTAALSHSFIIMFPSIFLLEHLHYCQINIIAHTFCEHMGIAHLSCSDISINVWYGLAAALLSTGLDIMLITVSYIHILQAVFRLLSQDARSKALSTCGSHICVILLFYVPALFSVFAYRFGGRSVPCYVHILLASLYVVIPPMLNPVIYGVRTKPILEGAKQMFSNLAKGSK
The gist of the method:
as §1

The target of a further experiment is T5, OR52D1 (Homo sapiens) (UniProt Q9H346).
T5 sequence (whole entry): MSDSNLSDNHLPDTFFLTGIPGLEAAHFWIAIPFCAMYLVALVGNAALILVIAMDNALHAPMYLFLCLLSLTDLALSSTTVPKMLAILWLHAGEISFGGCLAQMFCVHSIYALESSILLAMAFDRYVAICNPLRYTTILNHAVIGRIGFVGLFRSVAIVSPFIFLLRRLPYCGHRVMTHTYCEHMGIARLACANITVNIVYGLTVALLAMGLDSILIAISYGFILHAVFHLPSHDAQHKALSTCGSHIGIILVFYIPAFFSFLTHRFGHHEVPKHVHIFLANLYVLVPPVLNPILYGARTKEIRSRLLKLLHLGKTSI
The gist of the method:
as §1

In another experiment the target is OR52E1 (Homo sapiens) (UniProt Q8NGJ3). The gist of the method:
as §1

For another experiment, the target named is OR52E2 (Homo sapiens) (UniProt Q8NGJ4). In short, it runs like this:
as §1

The target in a further experiment is OR52E4 (Homo sapiens) (UniProt Q8NGH9). In short, it runs like this:
as §1

In the next experiment the target is OR52E5 (Homo sapiens) (UniProt Q8NH55). In short, it runs like this: as §1
The target in the next experiment is OR52E6 (Homo sapiens) (UniProt Q96RD3). In short, it runs like this:
as §1

Sequence of OR52E5 (Homo sapiens) (Q8NH55 whole entry): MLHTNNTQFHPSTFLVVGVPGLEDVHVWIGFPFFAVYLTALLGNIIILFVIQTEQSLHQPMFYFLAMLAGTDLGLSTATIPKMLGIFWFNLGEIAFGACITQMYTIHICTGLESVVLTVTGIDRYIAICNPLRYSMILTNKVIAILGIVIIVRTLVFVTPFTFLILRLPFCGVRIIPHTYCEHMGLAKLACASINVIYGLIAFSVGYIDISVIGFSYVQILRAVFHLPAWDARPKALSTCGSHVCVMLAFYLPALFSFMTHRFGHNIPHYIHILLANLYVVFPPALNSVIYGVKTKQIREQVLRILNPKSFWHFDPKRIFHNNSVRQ
Sequence of OR52E6 (Homo sapiens) (Q96RD3 whole entry): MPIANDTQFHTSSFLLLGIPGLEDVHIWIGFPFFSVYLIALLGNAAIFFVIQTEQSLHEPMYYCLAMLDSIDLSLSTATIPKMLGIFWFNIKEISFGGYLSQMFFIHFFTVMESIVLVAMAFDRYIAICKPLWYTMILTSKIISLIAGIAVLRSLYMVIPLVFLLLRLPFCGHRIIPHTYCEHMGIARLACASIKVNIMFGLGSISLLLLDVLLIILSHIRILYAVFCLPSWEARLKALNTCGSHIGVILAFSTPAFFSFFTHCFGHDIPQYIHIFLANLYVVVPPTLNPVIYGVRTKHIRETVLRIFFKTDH
Sequence of OR52E4 (Homo sapiens) (Q8NGH9 whole entry): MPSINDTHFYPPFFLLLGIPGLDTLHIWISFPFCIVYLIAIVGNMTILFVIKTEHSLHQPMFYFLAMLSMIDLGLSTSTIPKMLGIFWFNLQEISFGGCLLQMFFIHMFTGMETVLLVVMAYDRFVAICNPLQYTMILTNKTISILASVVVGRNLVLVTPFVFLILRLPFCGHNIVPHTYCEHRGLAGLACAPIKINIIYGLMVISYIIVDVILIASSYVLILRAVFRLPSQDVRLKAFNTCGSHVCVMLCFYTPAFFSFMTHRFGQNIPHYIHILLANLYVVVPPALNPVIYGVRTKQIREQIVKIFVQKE
Sequence of OR52E2 (Homo sapiens) (Q8NGJ4 whole entry): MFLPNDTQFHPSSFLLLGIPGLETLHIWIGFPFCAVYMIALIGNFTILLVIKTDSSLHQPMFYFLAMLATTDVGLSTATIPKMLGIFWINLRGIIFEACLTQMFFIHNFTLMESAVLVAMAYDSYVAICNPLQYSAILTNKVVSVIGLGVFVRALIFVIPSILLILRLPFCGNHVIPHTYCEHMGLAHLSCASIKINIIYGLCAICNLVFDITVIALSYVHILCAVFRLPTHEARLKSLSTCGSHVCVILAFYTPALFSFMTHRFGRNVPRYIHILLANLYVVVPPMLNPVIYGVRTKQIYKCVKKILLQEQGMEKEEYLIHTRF
Sequence of OR52E1 (Homo sapiens) (Q8NGJ3 whole entry): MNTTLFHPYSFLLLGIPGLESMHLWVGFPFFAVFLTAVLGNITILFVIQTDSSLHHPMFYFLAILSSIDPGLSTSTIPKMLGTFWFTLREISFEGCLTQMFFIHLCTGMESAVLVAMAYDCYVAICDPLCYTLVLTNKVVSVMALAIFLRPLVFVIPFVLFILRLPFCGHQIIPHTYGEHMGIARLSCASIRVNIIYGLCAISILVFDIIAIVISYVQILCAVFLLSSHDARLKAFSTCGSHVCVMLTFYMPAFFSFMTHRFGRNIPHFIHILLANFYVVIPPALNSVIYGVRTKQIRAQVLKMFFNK

In the case of `CC1CCCCCCCCCCCCC(=O)C1` (centres undefined), the “odorant receptor agonist call” value with OR52A5 (Homo sapiens), with OR52B2 (Homo sapiens), with OR52B4 (Homo sapiens), with OR52B6 (Homo sapiens), in the experiment with OR52D1 (Homo sapiens) and in the experiment with OR52E1 (Homo sapiens) was “inactive” each time. For the same compound, the “odorant receptor agonist call” value in the experiment with OR52E2 (Homo sapiens), with OR52E4 (Homo sapiens), with OR52E5 (Homo sapiens) and in the experiment with OR52E6 (Homo sapiens) was “inactive” throughout.

In the case of `CC(=O)c1c(C)c([N+](=O)[O-])c(C(C)(C)C)c([N+](=O)[O-])c1C`, the “odorant receptor agonist call” value with OR52A5 (Homo sapiens), in the experiment with OR52B2 (Homo sapiens), with OR52B4 (Homo sapiens), in the experiment with OR52B6 (Homo sapiens), with OR52D1 (Homo sapiens) and in the experiment with OR52E1 (Homo sapiens) was “inactive” in each case. Further, the “odorant receptor agonist call” value in the experiment with OR52E2 (Homo sapiens), with OR52E4 (Homo sapiens), with OR52E5 (Homo sapiens) and with OR52E6 (Homo sapiens) was “inactive” throughout.

With `CCCCC(S)C(C)CO` (centres undefined), the “odorant receptor agonist call” value in the experiment with OR52A5 (Homo sapiens) was “active”. Besides, the “odorant receptor agonist call” value with OR52B2 (Homo sapiens), in the experiment with OR52B4 (Homo sapiens), with OR52B6 (Homo sapiens), with OR52D1 (Homo sapiens), with OR52E2 (Homo sapiens) and in the experiment with OR52E4 (Homo sapiens) was “inactive” in each case. The “odorant receptor agonist call” value in the experiment with OR52E5 (Homo sapiens) and with OR52E6 (Homo sapiens) was “inactive” throughout.

As to `CCCCCCCCCCCC=O`, in the experiment with OR52D1 (Homo sapiens), the “odorant receptor agonist call” value is “inactive”.

On to `CCCCCC(=O)C(C)C(C)=O` (centres undefined), for which the “odorant receptor agonist call” value with OR52A5 (Homo sapiens), in the experiment with OR52B2 (Homo sapiens), with OR52B4 (Homo sapiens), with OR52B6 (Homo sapiens), with OR52D1 (Homo sapiens) and with OR52E2 (Homo sapiens) was “inactive” throughout. The “odorant receptor agonist call” value with OR52E4 (Homo sapiens), in the experiment with OR52E5 (Homo sapiens) and with OR52E6 (Homo sapiens) was “inactive” throughout.

Regarding `CCCCCCCC(=O)OCC`, the “odorant receptor agonist call” value in the experiment with OR52D1 (Homo sapiens) was “inactive”.

In the case of `CC1=C(O)C(=O)C(C)O1` (centres undefined), the “odorant receptor agonist call” value with OR52A5 (Homo sapiens), with OR52B2 (Homo sapiens), with OR52B4 (Homo sapiens), in the experiment with OR52B6 (Homo sapiens), with OR52D1 (Homo sapiens) and with OR52E1 (Homo sapiens) was “inactive” in each case. The “odorant receptor agonist call” value with OR52E2 (Homo sapiens), with OR52E4 (Homo sapiens) and with OR52E6 (Homo sapiens) was “inactive” each time.

As for `CC1=NC(C)C(C)S1` (centres undefined), the “odorant receptor agonist call” value with OR52A5 (Homo sapiens), in the experiment with OR52B2 (Homo sapiens), with OR52B4 (Homo sapiens), in the experiment with OR52B6 (Homo sapiens), in the experiment with OR52D1 (Homo sapiens) and with OR52E1 (Homo sapiens) was “inactive” each time. Also, the “odorant receptor agonist call” value with OR52E2 (Homo sapiens), with OR52E4 (Homo sapiens) and with OR52E6 (Homo sapiens) was “inactive” throughout.

With `CC(CO)CS` (centres undefined), the “odorant receptor agonist call” value with OR52A5 (Homo sapiens), with OR52B2 (Homo sapiens), with OR52B4 (Homo sapiens), with OR52B6 (Homo sapiens), with OR52D1 (Homo sapiens) and in the experiment with OR52E2 (Homo sapiens) was “inactive” throughout. Further, the “odorant receptor agonist call” value with OR52E4 (Homo sapiens), with OR52E5 (Homo sapiens) and with OR52E6 (Homo sapiens) was “inactive” throughout.

With `CCCC(S)CCOC(C)=O` (centres undefined), the “odorant receptor agonist call” value with OR52A5 (Homo sapiens), with OR52B2 (Homo sapiens), with OR52B4 (Homo sapiens), in the experiment with OR52B6 (Homo sapiens), in the experiment with OR52D1 (Homo sapiens) and with OR52E1 (Homo sapiens) was “inactive” in each case. Moreover, the “odorant receptor agonist call” value in the experiment with OR52E2 (Homo sapiens), with OR52E4 (Homo sapiens) and with OR52E6 (Homo sapiens) was “inactive” in each case.

Turning to `Cc1cnc(C)c(C)n1`, the “odorant receptor agonist call” value with OR52A5 (Homo sapiens), with OR52B2 (Homo sapiens), with OR52B4 (Homo sapiens), with OR52B6 (Homo sapiens), with OR52D1 (Homo sapiens) and with OR52E1 (Homo sapiens) was “inactive” in each case. Moreover, the “odorant receptor agonist call” value in the experiment with OR52E2 (Homo sapiens), with OR52E4 (Homo sapiens) and with OR52E6 (Homo sapiens) was “inactive” throughout.

Take `c1ccc2[nH]ccc2c1`: the “odorant receptor agonist call” value with OR52D1 (Homo sapiens) was “inactive”.

With `CCCCCC1C(=O)CCC1CC(=O)OC` (centres undefined), in the experiment with OR52D1 (Homo sapiens), the “odorant receptor agonist call” value was “inactive”.

As for `CCCCCCC(=O)OCC`, in the experiment with OR52D1 (Homo sapiens), the “odorant receptor agonist call” value was “active”.

With `CCC1OC(=O)C(O)=C1C` (centres undefined), the “odorant receptor agonist call” value in the experiment with OR52A5 (Homo sapiens), in the experiment with OR52B2 (Homo sapiens), with OR52B4 (Homo sapiens), with OR52B6 (Homo sapiens), in the experiment with OR52D1 (Homo sapiens) and with OR52E1 (Homo sapiens) was “inactive” each time. Also, the “odorant receptor agonist call” value with OR52E2 (Homo sapiens), in the experiment with OR52E4 (Homo sapiens) and with OR52E6 (Homo sapiens) was “inactive” each time.

As to `CCC1OC(C)=C(O)C1=O` (centres undefined), the “odorant receptor agonist call” value with OR52A5 (Homo sapiens), in the experiment with OR52B2 (Homo sapiens), in the experiment with OR52B4 (Homo sapiens), with OR52B6 (Homo sapiens), with OR52D1 (Homo sapiens) and with OR52E1 (Homo sapiens) was “inactive” in each case. Besides, the “odorant receptor agonist call” value with OR52E2 (Homo sapiens), in the experiment with OR52E4 (Homo sapiens) and with OR52E6 (Homo sapiens) was “inactive” throughout.

With `CCCCCCCO`, in the experiment with OR52D1 (Homo sapiens), the “odorant receptor agonist call” value is “inactive”.

With `CCCCCCC=CCCC=O`, the “odorant receptor agonist call” value with OR52A5 (Homo sapiens), in the experiment with OR52B2 (Homo sapiens), in the experiment with OR52B4 (Homo sapiens), in the experiment with OR52B6 (Homo sapiens), in the experiment with OR52D1 (Homo sapiens) and with OR52E1 (Homo sapiens) was “inactive” throughout. For the same compound, the “odorant receptor agonist call” value in the experiment with OR52E2 (Homo sapiens), with OR52E4 (Homo sapiens), in the experiment with OR52E5 (Homo sapiens) and with OR52E6 (Homo sapiens) was “inactive” each time.

On to `CCCCCCCCC(=O)O`, for which the “odorant receptor agonist call” value with OR52B2 (Homo sapiens) was “inactive”. Also, in the experiment with OR52D1 (Homo sapiens), the “odorant receptor agonist call” value was “active”.

Turning to `C=C(C)C1CC=C(C)CC1` (centres undefined), the “odorant receptor agonist call” value with OR52D1 (Homo sapiens) is “inactive”.

Consider `CCCCCC1CCCC(=O)O1` (centres undefined), for which the “odorant receptor agonist call” value in the experiment with OR52A5 (Homo sapiens), with OR52B2 (Homo sapiens), in the experiment with OR52B4 (Homo sapiens), in the experiment with OR52B6 (Homo sapiens), in the experiment with OR52E2 (Homo sapiens) and with OR52E4 (Homo sapiens) was “inactive” throughout. The “odorant receptor agonist call” value in the experiment with OR52E5 (Homo sapiens) and with OR52E6 (Homo sapiens) was “inactive” throughout. Besides, in the experiment with OR52D1 (Homo sapiens), the “odorant receptor agonist call” value is “active”.

Turning to `CC1=C(O)C(=O)OC1C` (centres undefined), the “odorant receptor agonist call” value with OR52A5 (Homo sapiens), with OR52B2 (Homo sapiens), with OR52B4 (Homo sapiens), in the experiment with OR52B6 (Homo sapiens), in the experiment with OR52D1 (Homo sapiens) and with OR52E1 (Homo sapiens) was “inactive” each time. The “odorant receptor agonist call” value with OR52E2 (Homo sapiens), with OR52E4 (Homo sapiens) and with OR52E6 (Homo sapiens) was “inactive” each time.

With `CCCCCCCCCCC(C)=O`, the “odorant receptor agonist call” value with OR52D1 (Homo sapiens) is “inactive”.

As to `CCCCCCC1CCC(=O)O1` (centres undefined), in the experiment with OR52D1 (Homo sapiens), the “odorant receptor agonist call” value was “inactive”.

For `CCC(S)C(C)CO` (centres undefined), the “odorant receptor agonist call” value in the experiment with OR52A5 (Homo sapiens), with OR52B2 (Homo sapiens), with OR52B4 (Homo sapiens), in the experiment with OR52B6 (Homo sapiens), with OR52D1 (Homo sapiens) and with OR52E2 (Homo sapiens) was “inactive” in each case. Further, the “odorant receptor agonist call” value with OR52E4 (Homo sapiens), in the experiment with OR52E5 (Homo sapiens) and with OR52E6 (Homo sapiens) was “inactive” in each case.

`CCCC(=O)OCC`: in the experiment with OR52D1 (Homo sapiens), the “odorant receptor agonist call” value was “active”.

As to `CCCCCC(S)C(C)CO` (centres undefined), the “odorant receptor agonist call” value in the experiment with OR52A5 (Homo sapiens), in the experiment with OR52B2 (Homo sapiens), with OR52B4 (Homo sapiens), with OR52B6 (Homo sapiens), with OR52D1 (Homo sapiens) and with OR52E2 (Homo sapiens) was “inactive” each time. The “odorant receptor agonist call” value with OR52E4 (Homo sapiens), with OR52E5 (Homo sapiens) and in the experiment with OR52E6 (Homo sapiens) was “inactive” in each case.
